According to PMC11843194 (Experimental and Therapeutic Medicine, 2025):
Read-outs that look alike come from different tables or passages of the source.

Tests used:
[1] = type: in vivo, human
Procedure, shortened: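 Routine TDM of trough serum sunitinib and N-desethyl sunitinib in one patient, reported as total concentration (the sum of both); the clinical target trough is 50-100 ng/ml. Sampling: immediately before dasatinib and on days 7, 32, 70 and 84. Sunitinib was given orally at 14 days on/7 days off: 50 mg/day, 37.5 mg/day from day 18, then 50/37.5 mg/day alternately from day 81.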

[2] = type: in vivo, human; remark: listed apart in the source
Procedure, shortened: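 Serum from the patient was taken 8 h after dasatinib dosing, using the residue of samples drawn for sunitinib TDM, and assayed later by LC-MS/MS (LLOQ 0.5 ng/ml). Samples were from days 7, 32 and 84. Oral dasatinib was given at 60 mg/day, then 50 mg/day from day 28, alongside sunitinib; esomeprazole magnesium was a concomitant drug.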

[3] = system: chronic myeloid leukemia (CML); assay: Response of chronic myeloid leukemia to dasatinib in the patient; type: in vivo, human; details: day 154 after starting dasatinib; BCR::ABL1^IS≤1%
Procedure, shortened: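 Patient with chronic-phase CML took oral dasatinib at 60 mg/day from day 1. Cytogenetic response was defined as BCR::ABL1IS≤1% and assessed on day 154.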

CYP3A4 = details: cited from earlier work
[4] = cited from earlier work
[5] = rats; ketoconazole combined with sunitinib; cited from earlier work
Adverse events = type: in vivo, human; details: day -30; sunitinib 50 mg/day alone
Procedure, shortened: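 Single patient with metastatic renal cell carcinoma on oral sunitinib monotherapy, 14 days on/7 days off, before dasatinib started (day 1). Adverse events graded by CTCAE. Hand-foot skin reaction was managed with heparinoid cream and diarrhea with bifidobacterial powder.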

[6] = system: metastatic renal cell carcinoma (mRCC); assay: Course of metastatic renal cell carcinoma under sunitinib in the patient; type: in vivo, human; details: day 186; led to change from sunitinib to axitinib
[7] = clinical practice, sum of sunitinib and N-desethyl sunitinib; cited from earlier work
[8] = day 7, sunitinib 50 mg/day with dasatinib 60 mg/day
[9] = day 32, sunitinib 37.5 mg/day with dasatinib 50 mg/day
[10] = day 84, sunitinib 50.0 and 37.5 mg/day alternately with dasatinib 50 mg/day
[11] = immediately before starting dasatinib, sunitinib 50 mg/day alone, 14 days on/7 days off

Molecule `CCNCCNC(=O)c1c(C)[nH]c(/C=C2\C(=O)Nc3ccc(F)cc32)c1C` [N-desethyl sunitinib] has a trough serum concentration [1, 8] of 12.2 ng/mL, a trough serum concentration [1, 9] of 4.7 ng/mL and a trough serum concentration [1, 10] of 7.4 ng/mL. It also gave a trough serum concentration [1, 11] of 13.7 ng/mL.
With `Cc1nc(Nc2ncc(C(=O)Nc3c(C)cccc3Cl)s2)cc(N2CCN(CCO)CC2)n1` [dasatinib] the “effect of dasatinib combination on sunitinib serum concentration” value ([1]; day 7 versus before dasatinib, sunitinib 50 mg/day) was “no change”, the dasatinib serum concentration ([2]; day 7, 8 h after administration, dasatinib 60 mg/day with sunitinib) was 1.16 ng/mL and the dasatinib serum concentration ([2]; day 84, 8 h after administration, dasatinib 50 mg/day with sunitinib) was 2.75 ng/mL. For the same molecule, the concentration at 8 h ([2]; male, human, serum, oral, 50 mg/day) was 3 ng/mL, the “response for CML” value [3] was “complete cytogenetic response” and the CYP3A4 inhibition (CYP3A4) was “moderate”. For the same molecule, the solubility [4] was “pH-dependent”.
In the case of `CC(=O)N1CCN(c2ccc(OCC3COC(Cn4ccnc4)(c4ccc(Cl)cc4Cl)O3)cc2)CC1` (centres unmarked) [ketoconazole], the “effect of combination on the concentration of sunitinib” value [5] is listed as “significantly increased”.
Molecule `CCN(CC)CCNC(=O)c1c(C)[nH]c(/C=C2\C(=O)Nc3ccc(F)cc32)c1C` [sunitinib] has a trough serum concentration [1, 8] of 64.9 ng/mL, a trough serum concentration [1, 9] of 28.6 ng/mL and a trough serum concentration [1, 10] of 38.7 ng/mL. For the same molecule, the trough serum concentration [1, 11] was 63.7 ng/mL, the “diarrhea, CTCAE grade” value (Adverse events) was 1 and the “hand-foot skin reaction (HFSR), CTCAE grade” value (Adverse events) was 1. The “course of RCC metastases” value [6] was “pancreatic and left adrenal metastases were enlarged” and the “target trough concentration as total sunitinib concentration” value [7] was 50 to 100 ng/mL.
